Results taken from article PMC4382910 (Angewandte Chemie (International ed. in English), 2014).

Test system: HeLa cells
Test: Protein fatty-acylation levels in cells by chemical reporter alk-14
Format: cell-based, human
Settings: nuclear lysates, in-gel fluorescence, Sirt2 inhibitor
Procedure, shortened: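 HeLa cells with Sirt2 perturbed by siRNA knockdown or a selective Sirt2 inhibitor were cultured with fatty-acid chemical reporter alk-14. After harvest, cytosolic and nuclear lysates were prepared and core histones extracted. Reporter-labeled proteins were conjugated to a rhodamine dye by azide-alkyne click chemistry, and fatty-acylation levels were compared by fluorescence.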

N#C/C(=C\c1ccc(-c2cc(Cl)ccc2Cl)o1)C(=O)Nc1cccc2ncccc12 [AGK2]
labeling of core histones by alk-14: enhanced
